Measured values taken from publication PMC3228886 (Journal of medicinal chemistry, 2011).
pEC50: −log10 of the molar value. Where a name gives a salt, the structure may show the parent alone.

Key:
human TLR2 = human TLR2 (Homo sapiens, UniProt O60603); assay: TLR2-specific NF-κB induction reporter gene assay; format: cell-based; conditions: for TLR2-agonistic activity (in words): TLR2-specific reporter gene assay
Outline: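 HEK-Blue reporter cells carry stably expressed secreted alkaline phosphatase under NF-κB promoters, inducible by TLR2 agonists. Cells were seeded at ~10⁵ cells/mL and grown to confluency, then stimulated for 12 h with serially diluted test compound. Supernatant sAP was read spectrophotometrically at 620 nm using an alkaline phosphatase-specific chromogen in the detection medium. Samples were run in quadruplicate, reported as means with standard deviations.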

Water solubility = format: physicochemical
human blood = conditions: ex vivo human blood models; cited from earlier work
rabbit = rabbit models; cited from earlier work
[1] = test system: murine models of immunization; conditions: cited from earlier work

Chain of human TLR2 (O60603 21-784): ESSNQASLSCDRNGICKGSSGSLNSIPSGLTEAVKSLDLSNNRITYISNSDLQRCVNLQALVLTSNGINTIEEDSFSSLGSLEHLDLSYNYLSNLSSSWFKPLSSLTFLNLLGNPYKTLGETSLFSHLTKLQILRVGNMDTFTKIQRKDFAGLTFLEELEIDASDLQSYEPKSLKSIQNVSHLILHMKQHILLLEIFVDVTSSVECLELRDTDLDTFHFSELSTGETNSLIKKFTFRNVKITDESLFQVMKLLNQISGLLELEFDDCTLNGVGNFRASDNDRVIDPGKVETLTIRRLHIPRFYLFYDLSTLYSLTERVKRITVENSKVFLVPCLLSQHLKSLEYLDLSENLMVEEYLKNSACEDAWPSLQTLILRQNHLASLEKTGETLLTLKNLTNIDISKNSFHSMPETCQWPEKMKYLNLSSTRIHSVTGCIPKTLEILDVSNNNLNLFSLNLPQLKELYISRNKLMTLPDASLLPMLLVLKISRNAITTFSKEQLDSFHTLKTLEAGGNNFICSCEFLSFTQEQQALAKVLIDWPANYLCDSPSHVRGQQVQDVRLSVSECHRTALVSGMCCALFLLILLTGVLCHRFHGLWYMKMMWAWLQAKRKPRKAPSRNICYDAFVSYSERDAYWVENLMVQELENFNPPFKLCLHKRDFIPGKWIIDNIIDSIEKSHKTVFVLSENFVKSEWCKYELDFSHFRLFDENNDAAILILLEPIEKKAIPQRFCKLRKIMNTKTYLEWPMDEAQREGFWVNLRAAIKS
Chain of human TLR2 (Q9Y2C9 32-796 partner): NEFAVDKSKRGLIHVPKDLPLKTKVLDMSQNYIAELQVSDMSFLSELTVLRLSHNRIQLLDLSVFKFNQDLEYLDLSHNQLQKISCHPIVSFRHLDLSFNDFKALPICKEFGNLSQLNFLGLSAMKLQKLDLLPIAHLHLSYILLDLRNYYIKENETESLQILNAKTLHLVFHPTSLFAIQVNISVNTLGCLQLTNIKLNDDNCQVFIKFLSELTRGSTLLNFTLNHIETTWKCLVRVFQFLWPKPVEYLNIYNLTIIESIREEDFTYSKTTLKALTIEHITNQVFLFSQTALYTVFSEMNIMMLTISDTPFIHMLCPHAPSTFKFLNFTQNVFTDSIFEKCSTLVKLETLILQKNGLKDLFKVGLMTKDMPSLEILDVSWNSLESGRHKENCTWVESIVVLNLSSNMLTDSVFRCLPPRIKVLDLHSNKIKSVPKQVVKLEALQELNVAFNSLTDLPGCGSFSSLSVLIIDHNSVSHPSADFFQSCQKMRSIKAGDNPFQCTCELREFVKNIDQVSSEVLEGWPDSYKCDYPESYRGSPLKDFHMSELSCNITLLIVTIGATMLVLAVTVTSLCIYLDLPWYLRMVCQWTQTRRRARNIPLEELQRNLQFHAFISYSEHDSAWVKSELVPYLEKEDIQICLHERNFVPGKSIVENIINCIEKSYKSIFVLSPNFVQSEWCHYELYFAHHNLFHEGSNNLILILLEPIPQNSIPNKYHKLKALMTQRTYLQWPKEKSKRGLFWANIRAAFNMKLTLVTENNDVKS

Row | SMILES | TLR2-agonistic activity (in words) (human TLR2) | further results
1 | CCCCCCCCCCCCCCCC(=O)OC[C@H](CSC[C@H](N)C(=O)NCC(=O)OC(C)C)OC(=O)CCCCCCCCCCCCCCC [Compound 7] | highly active | Water solubility (Water solubility): not water-soluble
2 | CCCCC/C=C\C/C=C\CCCCCCCC(=O)OC[C@H](CSC[C@H](N)C(=O)NCC(=O)OC(C)C)OC(=O)CCCCCCC/C=C\C/C=C\CCCCC [Compound 8] | highly active | Water solubility (Water solubility): not water-soluble
3 | CC/C=C\C/C=C\C/C=C\CCCCCCCC(=O)OC[C@H](CSC[C@H](N)C(=O)NCC(=O)OC(C)C)OC(=O)CCCCCCC/C=C\C/C=C\C/C=C\CC [Compound 9] | highly active | Water solubility (Water solubility): not water-soluble
4 | CCCCCCCCCCCCCCCC(=O)OC[C@H](CSC[C@H](NC(=O)CC[C@H](N)C(=O)O)C(=O)NCC(=O)OC(C)C)OC(=O)CCCCCCCCCCCCCCC [Compound 11] | virtually inactive | –
5 | CCCCCCCCCCCC(=O)OC[C@H](CSC[C@H](N)C(=O)N[C@@H](CO)C(=O)O)OC(=O)CCCCCCCCCCC [Compound 17] | lower in activity than the parent PAM2CS compound | –
6 | CCCCCCCCCCCCCC(=O)OC[C@H](CSC[C@H](N)C(=O)N[C@@H](CO)C(=O)O)OC(=O)CCCCCCCCCCCCC [Compound 18] | lower in activity than the parent PAM2CS compound | –
7 | CCCCCCCCCCCCCCCCCC(=O)OC[C@H](CSC[C@H](N)C(=O)N[C@@H](CO)C(=O)O)OC(=O)CCCCCCCCCCCCCCCCC [Compound 19] | lower in activity than the parent PAM2CS compound | –
8 | CCOCCOCCOCCCNCC(=O)OC[C@H](CSC[C@H](N)C(=O)N[C@@H](CO)C(=O)O)OC(=O)CNCCCOCCOCCOCC [Compound 24] | inactive | –
9 | CCCCCCCCCCCCCCCC(=O)OC[C@@H](O)CSC[C@H](N)C(=O)N[C@@H](CO)C(=O)O [Compound 35] | unexpectedly active | –
10 | CCCCCCCCCCCCCCCC(=O)O[C@H](CO)CSC[C@H](N)C(=O)N[C@@H](CO)C(=O)O [Compound 38] | unexpectedly active | –
11 | CCCCCCCCCCCCCCCC(=O)OCCSC[C@H](N)C(=O)N[C@@H](CO)C(=O)OC [Compound 44, 2-(((R)-2-amino-3-(((S)-3-hydroxy-1-methoxy-1-oxopropan-2-yl)amino)-3-oxopropyl)thio)ethyl palmitate, trifluoroacetate] | quite active | pEC50 (human TLR2): 8.26; Water solubility (Water solubility): water-soluble
12 | CCCCCCCCCCCCCCCC(=O)OCCCSC[C@H](N)C(=O)N[C@@H](CO)C(=O)OC [Compound 47, 3-(((R)-2-amino-3-(((S)-3-hydroxy-1-methoxy-1-oxopropan-2-yl)amino)-3-oxopropyl)thio)propyl palmitate, trifluoroacetate] | completely inactive | –
13 | CCCCCCCCCCCCCCCCOC(=O)CSC[C@H](N)C(=O)N[C@@H](CO)C(=O)OC [Compound 50, (S)-methyl 2-((R)-2-amino-3-((2-(hexadecyloxy)-2-oxoethyl)thio)propanamido)-3-hydroxypropanoate, trifluoroacetate] | virtually bereft of activity | –
14 | CCCCCCCCCCCCCCCCOC(=O)CCSC[C@H](N)C(=O)N[C@@H](CO)C(=O)OC [Compound 53, (S)-methyl 2-((R)-2-amino-3-((3-(hexadecyloxy)-3-oxopropyl)thio)propanamido)-3-hydroxypropanoate, trifluoroacetate] | virtually bereft of activity | –
15 | CCCCCCCCCCCCCCCC(=O)OC[C@H](CSC(C)(C)[C@@H](N)C(=O)N[C@@H](CO)C(=O)OC)OC(=O)CCCCCCCCCCCCCCC [Compound 59] | inactive | –
16 | CCCCCCCCCCCCCCCC(=O)OC[C@H](CSC(C)(C)[C@H](N)C(=O)N[C@@H](CO)C(=O)O)OC(=O)CCCCCCCCCCCCCCC [Compound 64] | inactive | –
17 | CCCCCCCCCCCCCCCC(=O)OC[C@H](CSCC[C@H](N)C(=O)N[C@@H](CO)C(=O)O)OC(=O)CCCCCCCCCCCCCCC [Compound 69] | inactive | –
18 | CCCCCCCCCCCCCCCC(=O)OC[C@H](CSCCC(=O)N[C@@H](CO)C(=O)OC)OC(=O)CCCCCCCCCCCCCCC [Compound 74] | inactive | –
19 | CCCCCCCCCCCCCCCC(=O)OCC(CSC[C@H](N)C(=O)N[C@@H](CO)C(=O)O)OC(=O)CCCCCCCCCCCCCCC (stereo partly drawn) [PAM2CS, S-[2,3-bis(palmitoyloxy)-(2RS)-propyl]-R-cysteinyl-S-serine] | – | Pro-inflammatory activity (human blood): devoid of any detectable pro-inflammatory activity; Local reactogenicity and pyrogenicity (rabbit): devoid; Adjuvanticity [1]: potently adjuvantic
